Test results published in ChEMBL document CHEMBL4406834, “Phenylthiazoles with nitrogenous side chain: An approach to overcome molecular obesity” (Eur J Med Chem, 2019).
Converted amounts (≈) assume the structure as drawn. The source made the active and inactive calls. No cut-off for these calls is given here.

Columns and labels:
Staphylococcus aureus [1] = test: Bactericidal activity against methicillin-resistant Staphylococcus aureus USA400 assessed as reduction in bacterial burden at 5 times MIC after 24 hrs by time kill assay; type: functional, organism-based
Staphylococcus aureus [2] = test: Antibacterial activity against intracellular methicillin resistant Staphylococcus aureus USA400 infected in mouse J774 cells assessed as intracellular bacterial cells at 2 times MIC concentration incubated for 24 hrs followed by re-plating on TSA plate for 18 to 22 hrs by serial dilution method; type: functional, organism-based
In short: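 J774 murine macrophages in DMEM + 10% FBS, 37 °C, 5% CO2, infected with MRSA USA400 at MOI ~10:1 for 1 h. Washed with gentamicin 100 µg/mL to kill extracellular bacteria. […] Cells lysed with 0.1% Triton-X, serially diluted in PBS, plated on TSA for 18-22 h, CFU counted. One-way ANOVA with Dunnett's test.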

Staphylococcus aureus [3] = test: Bactericidal activity against vancomycin-resistant Staphylococcus aureus 10 incubated for 18 to 20 hrs followed by replating on tryptic soy agar plate and further incubated for 18 to 24 hrs by CLSI-based broth microdilution assay; type: functional
In short: (§1)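 MBC: after the broth microdilution MIC (CAMHB, ~5 × 10^5 CFU/mL, 37 °C, 18-20 h), 4 µL from wells without growth plated onto tryptic soy agar. Plates incubated 37 °C for 18-20 h. MBC is the lowest concentration giving 99.9% reduction in growth.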

Streptococcus pneumoniae [4] = test: Bactericidal activity against methicillin-resistant Streptococcus pneumoniae ATCC 700677 incubated for 18 to 20 hrs followed by replating on tryptic soy agar plate and further incubated for 18 to 24 hrs by CLSI-based broth microdilution assay; type: functional; in short: as §1
Staphylococcus aureus [5] = test: Antibiofilm activity against methicillin resistant Staphylococcus aureus NRS384 USA300 assessed as disruption of matured biofilm formation at 4 x MIC incubated for 24 hrs by crystal violet staining based spectrophotometric analysis; type: functional, organism-based
In short: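 MRSA USA300 overnight culture diluted 1:100 in tryptic soy broth + 1% glucose. Biofilm formed for 24 h at 37 °C. Planktonic cells removed, then compounds added at 256 to 2 µg/mL in TSB for 24 h at 37 °C. Wells washed with PBS, stained with 0.1% crystal violet for 30 min, destained with ethanol, read at OD595. Percent eradication relative to DMSO; unpaired t test.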

Staphylococcus aureus [6] = test: Bactericidal activity against methicilline-resistant Staphylococcus aureus NRS-119 incubated for 18 to 20 hrs followed by replating on tryptic soy agar plate and further incubated for 18 to 24 hrs by CLSI-based broth microdilution assay; type: functional; in short: as §1
Staphylococcus aureus [7] = test: Bactericidal activity against methicilline-sensitive Staphylococcus aureus NRS-107 incubated for 18 to 20 hrs followed by replating on tryptic soy agar plate and further incubated for 18 to 24 hrs by CLSI-based broth microdilution assay; type: functional; in short: as §1
Streptococcus pneumoniae [8] = test: Bactericidal activity against cephalosporin-resistant Streptococcus pneumoniae ATCC 51916 incubated for 18 to 20 hrs followed by replating on tryptic soy agar plate and further incubated for 18 to 24 hrs by CLSI-based broth microdilution assay; type: functional; in short: as §1
Staphylococcus aureus [9] = test: Bactericidal activity against methicilline-resistant Staphylococcus aureus NRS386 USA700 incubated for 18 to 20 hrs followed by replating on tryptic soy agar plate and further incubated for 18 to 24 hrs by CLSI-based broth microdilution assay; type: functional; in short: as §1
Streptococcus pneumoniae [10] = test: Antibacterial activity against methicillin-resistant Streptococcus pneumoniae ATCC 700677 after 18 to 20 hrs by CLSI-based broth microdilution assay; type: functional
In short: (§2)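 Broth microdilution per CLSI. Strains grown aerobically overnight on tryptone soy agar at 37 °C, adjusted to 0.5 McFarland, then diluted in cation-adjusted Mueller-Hinton broth to about 5 × 10^5 CFU/mL. Compounds (10 mg/mL DMSO stocks) serially diluted. Incubated aerobically at 37 °C for 18-20 h. MIC is the lowest concentration with no visible growth.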

Staphylococcus aureus [11] = test: Bactericidal activity against methicilline-resistant Staphylococcus aureus NRS384 USA300 incubated for 18 to 20 hrs followed by replating on tryptic soy agar plate and further incubated for 18 to 24 hrs by CLSI-based broth microdilution assay; type: functional; in short: as §1
Staphylococcus aureus [12] = test: Bactericidal activity against methicilline-resistant Staphylococcus aureus NRS123 USA400 incubated for 18 to 20 hrs followed by replating on tryptic soy agar plate and further incubated for 18 to 24 hrs by CLSI-based broth microdilution assay; type: functional; in short: as §1
Staphylococcus aureus [13] = test: Antibacterial activity against vancomycin-resistant Staphylococcus aureus 10 after 18 to 20 hrs by CLSI-based broth microdilution assay; type: functional; in short: as §2
Staphylococcus aureus [14] = test: Bactericidal activity against vancomycin-resistant Staphylococcus aureus 12 incubated for 18 to 20 hrs followed by replating on tryptic soy agar plate and further incubated for 18 to 24 hrs by CLSI-based broth microdilution assay; type: functional; in short: as §1
Enterococcus faecalis [15] = test: Bactericidal activity against vancomycin-resistant Enterococcus faecalis ATCC 51299 incubated for 18 to 20 hrs followed by replating on tryptic soy agar plate and further incubated for 18 to 24 hrs by CLSI-based broth microdilution assay; type: functional; in short: as §1
Streptococcus pneumoniae [16] = test: Antibacterial activity against cephalosporin-resistant Streptococcus pneumoniae ATCC 51916 after 18 to 20 hrs by CLSI-based broth microdilution assay; type: functional; in short: as §2
Staphylococcus aureus [17] = test: Antibacterial activity against Staphylococcus aureus ATCC BAA42 after 18 to 20 hrs by CLSI-based broth microdilution assay; type: functional; in short: as §2
Staphylococcus aureus [18] = test: Antibacterial activity against vancomycin-resistant Staphylococcus aureus 12 after 18 to 20 hrs by CLSI-based broth microdilution assay; type: functional; in short: as §2
Staphylococcus aureus [19] = test: Bactericidal activity against Staphylococcus aureus ATCC BAA42 incubated for 18 to 20 hrs followed by replating on tryptic soy agar plate and further incubated for 18 to 24 hrs by CLSI-based broth microdilution assay; type: functional; in short: as §1
Staphylococcus aureus [20] = test: Bactericidal activity against methicilline-sensitive Staphylococcus aureus ATCC 6538 incubated for 18 to 20 hrs followed by replating on tryptic soy agar plate and further incubated for 18 to 24 hrs by CLSI-based broth microdilution assay; type: functional; in short: as §1
Staphylococcus aureus [21] = test: Bactericidal activity against methicilline-resistant Staphylococcus aureus NRS385 USA500 incubated for 18 to 20 hrs followed by replating on tryptic soy agar plate and further incubated for 18 to 24 hrs by CLSI-based broth microdilution assay; type: functional; in short: as §1
Enterococcus faecium [22] = test: Antibacterial activity against vancomycin-resistant Enterococcus faecium ATCC 700221 after 18 to 20 hrs by CLSI-based broth microdilution assay; type: functional; in short: as §2
Enterococcus faecium [23] = test: Bactericidal activity against vancomycin-resistant Enterococcus faecium ATCC 700221 incubated for 18 to 20 hrs followed by replating on tryptic soy agar plate and further incubated for 18 to 24 hrs by CLSI-based broth microdilution assay; type: functional; in short: as §1
Listeria monocytogenes = test: Antibacterial activity against Listeria monocytogenes ATCC 19111 after 18 to 20 hrs by CLSI-based broth microdilution assay; type: functional
Enterococcus faecalis [24] = test: Antibacterial activity against vancomycin-resistant Enterococcus faecalis ATCC 51299 after 18 to 20 hrs by CLSI-based broth microdilution assay; type: functional; in short: as §2

For `CN[C@H](CC(C)C)C(=O)N[C@H]1C(=O)N[C@@H](CC(N)=O)C(=O)N[C@H]2C(=O)N[C@H]3C(=O)N[C@H](C(=O)N[C@H](C(=O)O)c4cc(O)cc(O)c4-c4cc3ccc4O)[C@H](O)c3ccc(c(Cl)c3)Oc3cc2cc(c3O[C@@H]2O[C@H](CO)[C@@H](O)[C@H](O)[C@H]2O[C@H]2C[C@](C)(N)[C@H](O)[C@H](C)O2)Oc2ccc(cc2Cl)[C@H]1O` [VANCOMYCIN], the inhibition (Staphylococcus aureus [1]) was “Active”, the inhibition (Staphylococcus aureus [2]) was “inactive” and the MBC (Staphylococcus aureus [3]) was over 64 µg/mL. For the same compound, the MBC (Streptococcus pneumoniae [4]) was 1 µg/mL (≈ 0.69 µM), the inhibition (Staphylococcus aureus [5]) was “inactive” and the MBC (Staphylococcus aureus [6]) was 1 µg/mL (≈ 0.69 µM). The MBC (Staphylococcus aureus [7]) was 1 µg/mL (≈ 0.69 µM), the MBC (Streptococcus pneumoniae [8]) was 1 µg/mL (≈ 0.69 µM) and the MBC (Staphylococcus aureus [9]) was 1 µg/mL (≈ 0.69 µM). The MIC (Streptococcus pneumoniae [10]) was 1 µg/mL (≈ 0.69 µM), the MBC (Staphylococcus aureus [11]) was 1 µg/mL (≈ 0.69 µM) and the MBC (Staphylococcus aureus [12]) was 1 µg/mL (≈ 0.69 µM). It also gave an MIC (Staphylococcus aureus [13]) of over 64 µg/mL, an MBC (Staphylococcus aureus [14]) of over 64 µg/mL and an MBC (Enterococcus faecalis [15]) of 64 µg/mL (≈ 44.2 µM). For the same compound, the MIC (Streptococcus pneumoniae [16]) was 0.5 µg/mL (≈ 0.345 µM), the MIC (Staphylococcus aureus [17]) was at most 0.5 µg/mL and the MIC (Staphylococcus aureus [18]) was over 64 µg/mL. For the same compound, the MBC (Staphylococcus aureus [19]) was at most 0.5 µg/mL, the MBC (Staphylococcus aureus [20]) was 1 µg/mL (≈ 0.69 µM) and the MBC (Staphylococcus aureus [21]) was 1 µg/mL (≈ 0.69 µM). For the same compound, the MIC (Enterococcus faecium [22]) was over 64 µg/mL, the MBC (Enterococcus faecium [23]) was over 64 µg/mL and the MIC (Listeria monocytogenes) was 0.5 µg/mL (≈ 0.345 µM). It also gave an MIC (Enterococcus faecalis [24]) of 32 µg/mL (≈ 22.1 µM).
